Measured values as given in ChEMBL document CHEMBL4354876, “A Selective Modulator of Peroxisome Proliferator-Activated Receptor γ with an Unprecedented Binding Mode” (J Med Chem, 2020).
Activity calls are given as the source filed them. No cut-off for these calls is given here.

Experiments:
[1] = molecular target: T1, Peroxisome proliferator-activated receptor alpha (Homo sapiens, UniProt Q07869); assay: Partial agonist activity at Gal4-fused PPARalpha LBD (unknown origin) expressed in HEK293T cells after 14 to 16 hrs by dual-Glo luciferase assay; assay type: cell-based
T1 sequence (Q07869 whole entry): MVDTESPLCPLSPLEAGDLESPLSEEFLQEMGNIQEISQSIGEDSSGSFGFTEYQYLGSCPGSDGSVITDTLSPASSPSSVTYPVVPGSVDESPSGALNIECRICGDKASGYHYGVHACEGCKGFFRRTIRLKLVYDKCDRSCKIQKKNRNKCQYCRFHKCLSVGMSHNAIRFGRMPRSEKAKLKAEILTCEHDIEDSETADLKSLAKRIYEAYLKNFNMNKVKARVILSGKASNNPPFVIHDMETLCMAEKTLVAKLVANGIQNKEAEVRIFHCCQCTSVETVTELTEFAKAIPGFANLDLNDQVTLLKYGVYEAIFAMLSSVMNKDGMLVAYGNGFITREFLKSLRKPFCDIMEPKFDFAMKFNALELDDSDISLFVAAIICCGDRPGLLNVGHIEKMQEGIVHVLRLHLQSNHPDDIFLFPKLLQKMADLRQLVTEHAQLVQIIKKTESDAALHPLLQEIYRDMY
Outline: (§1)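 Gal4 hybrid reporter assay in transiently transfected HEK293T cells. Constructs fuse the yeast Gal4 DNA-binding domain to the human receptor LBD. Firefly luciferase is the reporter. Constitutive renilla luciferase monitors transfection efficiency and toxicity. EC50 and maximal relative activation are reported as mean±S.E.M., n≥3.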

[2] = molecular target: T2, Peroxisome proliferator-activated receptor gamma (Homo sapiens) (UniProt P37231); assay: Partial agonist activity at Gal4-fused PPARgamma LBD (unknown origin) expressed in HEK293T cells after 14 to 16 hrs by dual-Glo luciferase assay relative to pioglitazone; assay type: cell-based; outline: as §1
T2 sequence (whole entry): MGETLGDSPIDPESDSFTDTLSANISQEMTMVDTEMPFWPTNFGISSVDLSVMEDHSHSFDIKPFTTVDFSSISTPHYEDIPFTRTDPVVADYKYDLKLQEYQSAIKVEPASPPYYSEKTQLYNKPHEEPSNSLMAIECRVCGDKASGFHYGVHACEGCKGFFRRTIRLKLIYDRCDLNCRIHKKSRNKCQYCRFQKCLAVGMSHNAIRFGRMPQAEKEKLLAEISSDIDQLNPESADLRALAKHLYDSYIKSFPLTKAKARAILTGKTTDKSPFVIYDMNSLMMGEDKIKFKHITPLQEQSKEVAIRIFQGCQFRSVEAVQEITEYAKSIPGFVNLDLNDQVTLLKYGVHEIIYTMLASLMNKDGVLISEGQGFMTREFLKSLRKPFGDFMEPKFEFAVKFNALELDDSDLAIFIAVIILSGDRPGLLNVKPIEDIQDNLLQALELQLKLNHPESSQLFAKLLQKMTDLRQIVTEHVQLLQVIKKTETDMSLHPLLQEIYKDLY

[3] = molecular target: T3, Peroxisome proliferator-activated receptor delta (Homo sapiens) (UniProt Q03181); assay: Partial agonist activity at Gal4-fused PPARdelta LBD (unknown origin) expressed in HEK293T cells at 10 uM after 14 to 16 hrs by dual-Glo luciferase assay; assay type: cell-based
T3 sequence (whole entry): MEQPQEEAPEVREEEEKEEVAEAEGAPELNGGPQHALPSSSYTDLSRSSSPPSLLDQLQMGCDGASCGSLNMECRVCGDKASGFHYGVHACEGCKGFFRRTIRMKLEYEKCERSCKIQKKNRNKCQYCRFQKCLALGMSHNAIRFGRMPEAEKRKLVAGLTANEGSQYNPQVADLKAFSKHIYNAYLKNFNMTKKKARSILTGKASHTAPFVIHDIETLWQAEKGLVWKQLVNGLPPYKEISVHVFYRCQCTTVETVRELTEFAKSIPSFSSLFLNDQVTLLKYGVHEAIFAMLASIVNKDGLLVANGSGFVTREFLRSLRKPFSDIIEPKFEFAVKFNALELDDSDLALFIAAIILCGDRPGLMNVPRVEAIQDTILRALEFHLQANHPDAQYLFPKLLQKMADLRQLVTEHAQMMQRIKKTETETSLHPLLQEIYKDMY

[4] = molecular target: T4, Peroxisome proliferator-activated receptor gamma (Homo sapiens, UniProt P37231); assay: Partial agonist activity at Gal4-fused PPARgamma LBD (unknown origin) expressed in HEK293T cells after 14 to 16 hrs by dual-Glo luciferase assay; assay type: cell-based; outline: as §1
T4 sequence (P37231 whole entry): T2 sequence (whole entry)

[5] = molecular target: T5, Peroxisome proliferator-activated receptor alpha (Homo sapiens) (UniProt Q07869); assay: Partial agonist activity at Gal4-fused PPARalpha LBD (unknown origin) expressed in HEK293T cells after 14 to 16 hrs by dual-Glo luciferase assay relative to GW7647; assay type: cell-based; outline: as §1
T5 sequence (whole entry): T1 sequence (Q07869 whole entry)

[6] = molecular target: T3, Peroxisome proliferator-activated receptor delta (Homo sapiens); assay: Partial agonist activity at Gal4-fused PPARdelta LBD (unknown origin) expressed in HEK293T cells after 14 to 16 hrs by dual-Glo luciferase assay relative to L165041; assay type: cell-based; outline: as §1
[7] = tested on: PPARgamma/RXR (Homo sapiens); assay: Partial agonist activity at PPARgamma/RXR (unknown origin) expressed in HEK293T cells at 0.1 to 1 uM after 14 to 16 hrs by PPRE1 reporter gene based dual-Glo luciferase assay; conditions: HEK-293T
[8] = molecular target: T6, RXR alpha/PPAR gamma (Homo sapiens) (UniProt P37231+P19793); assay: Partial agonist activity at 1:2 Gal4-fused PPARgamma LBD/Gal4-fused RXRalpha (unknown origin) expressed in HEK293T cells at 0.1 to 1 uM after 14 to 16 hrs by dual-Glo luciferase assay; assay type: cell-based
Outline: (§2)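 Gal4-PPARγ hybrid reporter assay in HEK293T cells with Gal4-RXRα co-transfected. Firefly luciferase is the read-out, with constitutive renilla as the transfection and viability control. Efficacy is expressed relative to pioglitazone (1 µM). Activity data are normalized to counter variations in receptor protein amount.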

[9] = Effect on recombinant PPARgamma LBD/N-terminal GFP-fused RXRalpha mutant LBD (unknown origin) protein-protein dimerization at 10 uM measured after 2 hrs by HTRF assay; conditions: human
Outline: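 Cell-free HTRF assay of PPARγ–RXRα dimerization on recombinant proteins.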

[10] = molecular target: T2, Peroxisome proliferator-activated receptor gamma (Homo sapiens); assay: Partial agonist activity at recombinant N-terminal GFP-fused PPARgamma LBD (unknown origin) assessed as increase in biotinylated-CBP peptide recruitment measured after 2 hrs by HTRF assay
Outline: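 Cell-free HTRF assay of CBP coactivator recruitment to recombinant PPARγ protein.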

[11] = molecular target: T6, RXR alpha/PPAR gamma (Homo sapiens); assay: Partial agonist activity at 1:1 Gal4-fused PPARgamma LBD/Gal4-fused RXRalpha (unknown origin) expressed in HEK293T cells after 14 to 16 hrs by dual-Glo luciferase assay; assay type: cell-based; outline: as §2
[12] = molecular target: T7, Peroxisome proliferator-activated receptor delta (Homo sapiens, UniProt Q03181); assay: Partial agonist activity at Gal4-fused PPARdelta LBD (unknown origin) expressed in HEK293T cells after 14 to 16 hrs by dual-Glo luciferase assay; assay type: cell-based; outline: as §1
T7 sequence (Q03181 whole entry): T3 sequence (whole entry)

Structure (SMILES) | EC50 [1] [µM] | max activation [2] [%] | Activity [3] | EC50 [4] [µM] | max activation [5] [%] | max activation [6] [%] | EC50 [7] [µM] | Activity [8] | Activity [9] | Activity [10] | Activity [11] | EC50 [12] [µM]
CCCCCCC(Sc1nc2ccc(NCc3ccc(C(C)(C)C)cc3)cc2s1)C(=O)O (centres undefined) | 4 | 28 | inactive | 3.7 | 39 | – | – | – | – | – | – | –
CCCCC(Sc1nc2ccc(NC(=O)c3ccc(C(C)(C)C)cc3)cc2s1)C(=O)O (centres undefined) | 4.4 | 7.1 | inactive | 3.7 | 11 | – | – | – | – | – | – | –
CCCCCCC(Sc1nc2ccc(NCc3cccc(Cl)c3)cc2s1)C(=O)O (centres undefined) | 1.9 | 47 | inactive | 1.5 | 51 | – | – | – | – | – | – | –
CCCCCC[C@@H](Sc1nc2ccc(NS(=O)(=O)c3ccc(Cl)cc3Cl)cc2s1)C(=O)O | 0.43 | 101 | – | 0.0016 | 18 | 26 | 0.16 | Active | Not Active | Active | Active | 0.81
CCCCCCC(Sc1nc2ccc(NCc3ccc(Cl)cc3)cc2s1)C(=O)O (centres undefined) | 1.36 | 50 | inactive | 2.4 | 37 | – | – | – | – | – | – | –
CCCCCCC(Sc1nc2ccc(NCc3ccccc3)cc2s1)C(=O)O (centres undefined) | 1 | 47 | – | 1.7 | 28 | 19 | – | – | – | – | – | 6.1
CCCCCCC(Sc1nc2ccc(NS(=O)(=O)c3ccc(Cl)cc3)cc2s1)C(=O)O (centres undefined) | 0.7 | 39 | – | 0.05 | 16 | 21 | – | – | – | – | – | 5.3
CCCCCCC(Sc1nc2ccc(NC(=O)c3ccccc3)cc2s1)C(=O)O (centres undefined) | 0.77 | 43 | – | 4.9 | 31 | 27 | – | – | – | – | – | 7
CCCCCCC(Sc1nc2ccc(NS(=O)(=O)c3ccc(C(C)(C)C)cc3)cc2s1)C(=O)O (centres undefined) | 0.9 | 30 | inactive | 0.7 | 17 | – | – | – | – | – | – | –
CCCCCCC(Sc1nc2ccc(NCc3ccc(Cl)c(Cl)c3)cc2s1)C(=O)O (centres undefined) | 1.4 | 73 | – | 2.8 | 26 | – | – | – | – | – | – | > 10
CCCCCCC(Sc1nc2ccc(NCc3cc(Cl)cc(Cl)c3)cc2s1)C(=O)O (centres undefined) | 3.8 | 35 | – | 2.9 | 19 | 25 | – | – | – | – | – | 9.2
CCCCCCC(Sc1nc2ccc(NS(=O)(=O)c3ccc(-c4ccccc4)cc3)cc2s1)C(=O)O (centres undefined) | 5 | 26 | inactive | 0.26 | 23 | – | – | – | – | – | – | –
CCCCCCC(Sc1nc2ccc(NCc3ccc(C(F)(F)F)cc3)cc2s1)C(=O)O (centres undefined) | 3.1 | 39 | – | 1.8 | 59 | – | – | – | – | – | – | > 10
CCCCCCC(Sc1nc2ccc(NCc3ccc4ccccc4c3)cc2s1)C(=O)O (centres undefined) | 4 | 53 | – | 3 | 32 | 23 | – | – | – | – | – | 4.3
CCCCCCC(Sc1nc2ccc(NC(=O)c3ccc(C(C)(C)C)cc3)cc2s1)C(=O)O (centres undefined) | 3.1 | 19 | – | 4.3 | 12 | 22 | – | – | – | – | – | 6.2
CCCCCC[C@H](Sc1nc2ccc(NS(=O)(=O)c3ccc(Cl)cc3Cl)cc2s1)C(=O)O | 0.25 | 75 | – | 0.16 | 28 | 13 | – | – | Not Active | – | – | 0.4
CCCCCCC(Sc1nc2ccc(NCc3ccc(-c4ccccc4)cc3)cc2s1)C(=O)O (centres undefined) | 0.4 | 34 | – | 0.77 | 26 | – | – | – | – | – | – | > 10
